The values that follow come from ChEMBL document CHEMBL1151773, “Synthesis and biological evaluation of amide derivatives of (5,6-dimethoxy-2,3-dihydro-1H-inden-1-yl)acetic acid as anti-inflammatory agents with reduced gastrointestinal ulcerogenecity” (Eur J Med Chem, 2008).

Data set [1] deals with Rattus norvegicus. Description: Gastrointestinal toxicity in Wistar rat assessed as ulcer index at 1 mg/kg, po after 14 days. Also on record: route oral. The conditions noted are these: in vivo, 336 h. It is filed as organism-based. The method, boiled down: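 Gastric mucosa examined for ulceration at post-mortem of female albino rats sacrificed at the end of the 14-day once-daily oral dosing in the Freund's adjuvant arthritis study; ulcer index scored per animal. Mean ± SEM, n = 6.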

Data set [2] concerns Rattus norvegicus. Put plainly: Gastrointestinal toxicity in Wistar rat assessed as ulcer index at 30 mg/kg, po after 6 hrs. The class given is organism-based. The conditions noted are these: in vivo. Further details: dose 30 mg/kg, route oral. The method, boiled down:
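Female Wistar rats, 175±25 g, fasted 24 h, dosed orally once; sacrificed 6 h later by cervical dislocation. Stomach opened along greater curvature, saline-washed, mucosa inspected with a hand lens. Lesions graded I (edema/hyperemia/petechiae), II (hemorrhagic lesions with small erosions), III (deep ulcers); UI = nI + 2nII + 3nIII. Mean ± SEM, n = 6.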

Data set [3] has as its system Rattus norvegicus. Description: Antiarthritic activity in Freund's complete adjuvant challenged Albino rat model assessed as change in body weight at 10 mg/kg, po administered for 14 days daily once starting a day before adjuvant challenge. It is filed as functional. The conditions noted are these: 336 h, read-out: INH.
The test system of data set [4] is Rattus norvegicus. Put plainly: Antiarthritic activity in Albino rat assessed as inhibition of Freund's complete adjuvant-induced paw volume at 10 mg/kg, po administered for 14 days daily once starting a day before adjuvant challenge measured on day 13. It is filed as functional. The method, boiled down: (§1)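 Female albino rats, 160±10 g, six per group, dosed orally once daily for 14 days starting the day before 0.1 ml Freund's complete adjuvant into the right hind paw subplantar surface. Both hind paw volumes, measured up to a mark at the lateral malleolus, taken before and daily after adjuvant.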

For data set [5], the system named is Rattus norvegicus. Description: Antiarthritic activity in Albino rat assessed as inhibition of Freund's complete adjuvant-induced paw volume at 10 mg/kg, po administered for 14 days daily once starting a day before adjuvant challenge measured on day 8. It is filed as functional. The method, boiled down: as §1
Data set [6] has as its system Rattus norvegicus. Put plainly: Antiarthritic activity in Albino rat assessed as inhibition of Freund's complete adjuvant-induced paw volume at 10 mg/kg, po administered for 14 days daily once starting a day before adjuvant challenge measured on day 3. The class given is functional. The method, boiled down: as §1
In data set [7] the test system is Rattus norvegicus. Put plainly: Antipyretic activity in Wistar rat assessed as change in LPS-induced rectal temperature at 10 mg/kg, po administered 30 mins before LPS challenge after 7 hrs. It is filed as functional. The method, boiled down: (§2)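 Adult female Wistar rats, 170±20 g, fasted 24 h, dosed orally at 09:00; 30 min later E. coli 0111:B4 phenol-extracted LPS in apyrogenic saline given i.p. Rectal temperature by telethermometer probe just before and 1–7 h hourly after LPS; temperature index calculated from these readings. n = 6.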

In data set [8] the test system is Rattus norvegicus. Description: Antipyretic activity in Wistar rat assessed as change in LPS-induced rectal temperature at 10 mg/kg, po administered 30 mins before LPS challenge after 6 hrs. It is filed as functional. The method, boiled down: as §2
Data set [9] concerns Rattus norvegicus. Description: Antipyretic activity in Wistar rat assessed as change in LPS-induced rectal temperature at 10 mg/kg, po administered 30 mins before LPS challenge after 5 hrs. It is filed as functional. The method, boiled down:
as §2

Data set [10] has as its system Rattus norvegicus. Put plainly: Antipyretic activity in Wistar rat assessed as change in LPS-induced rectal temperature at 10 mg/kg, po administered 30 mins before LPS challenge after 4 hrs. The class given is functional. The method, boiled down: as §2
The test system of data set [11] is Rattus norvegicus. Put plainly: Antipyretic activity in Wistar rat assessed as change in LPS-induced rectal temperature at 10 mg/kg, po administered 30 mins before LPS challenge after 3 hrs. The class given is functional. The method, boiled down: as §2
The subject of data set [12] is Rattus norvegicus. Put plainly: Antipyretic activity in Wistar rat assessed as change in LPS-induced rectal temperature at 10 mg/kg, po administered 30 mins before LPS challenge after 2 hrs. The class given is functional. The method, boiled down:
as §2

The test system of data set [13] is Rattus norvegicus. Description: Antipyretic activity in Wistar rat assessed as change in LPS-induced rectal temperature at 10 mg/kg, po administered 30 mins before LPS challenge after 1 hr. The class given is functional. The method, boiled down:
as §2

Data set [14] deals with Mus musculus. Description: Analgesic activity in Swiss albino mouse assessed as inhibition of acetic acid-induced writhing at 10 mg/kg, po administered 60 mins before acetic acid challenge after 5 to 15 mins relative to control. The class given is functional. The method, boiled down:
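Female Swiss albino mice, 20±5 g, fasted overnight with free water access, dosed orally; 1 h later injected i.p. with 1% v/v acetic acid at 0.1 ml/10 g. Writhes (full hind-limb extension) counted for 15 min, starting 5 min after injection; only animals giving 20 or more writhes used. % inhibition = 100(1−Wt/Wc) vs control group mean; six animals per group.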
(Writhing tests count abdominal constrictions after an irritant is injected.)

Data set [15] deals with Rattus norvegicus. Put plainly: Antiinflammatory activity in Wistar rat assessed as inhibition of carrageenan-induced hind paw edema volume at 10 mg/kg, po administered 60 mins before carrageenan challenge after 24 hrs relative to control. The class given is functional. A general note: Carrageenan injected into the paw causes an acute inflammation.
In data set [16] the test system is Rattus norvegicus. Description: Antiinflammatory activity in Wistar rat assessed as inhibition of carrageenan-induced hind paw edema volume at 10 mg/kg, po administered 60 mins before carrageenan challenge after 6 hrs relative to control. It is filed as functional.
Data set [17] deals with Rattus norvegicus. Description: Antiinflammatory activity in Wistar rat assessed as inhibition of carrageenan-induced hind paw edema volume at 10 mg/kg, po administered 60 mins before carrageenan challenge after 4 hrs relative to control. The class given is functional. The method, boiled down: (§3)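 Female Wistar rats (170± 20 g), fasted overnight, n=6 per group; dosed orally, then 0.1 ml of 1% carrageenan injected subplantar into right hind paw 1 h later.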

Data set [18] concerns Rattus norvegicus. Description: Antiinflammatory activity in Wistar rat assessed as inhibition of carrageenan-induced hind paw edema volume at 10 mg/kg, po administered 60 mins before carrageenan challenge after 3 hrs relative to control. It is filed as functional. The method, boiled down: as §3
The test system of data set [19] is Rattus norvegicus. Put plainly: Antiinflammatory activity in Wistar rat assessed as inhibition of carrageenan-induced hind paw edema volume at 10 mg/kg, po administered 60 mins before carrageenan challenge after 1 hr relative to control. It is filed as functional. The method, boiled down: as §3
For data set [20], the species on record is Rattus norvegicus. Description: animal or person. The conditions noted are these: Wistar, po, read-out: INH.

In the case of `COc1ccc2c(c1)c(CC(=O)O)c(C)n2C(=O)c1ccc(Cl)cc1` [INDOMETHACIN], the UI in data set [1] came out at 72; in data set [2], 31.37. Further, the inhibition in vivo at 10 mg/kg in [3] worked out at 5.68 g; in [4], 46.5%; in data set [5], 43.9%; in data set [6], 37.5%; in data set [14] it was 51.5%; in data set [15], 13.3%. Also, the inhibition in vivo at 10 mg/kg came out at 48.1% in [16]; 57.8% in data set [17]; 65.2% in data set [18]; 50% in data set [19]; 58% in [20]. Moreover, the Activity in [7] is 0.55 °C; in [8] it was 0.35 °C; in data set [9], 0.3 °C; in [10], 0.22 °C; in [11], -0.11 °C; in [12], -1.03 °C. The Activity in data set [13] was -0.39 °C.
